In brackets after ≈: the same amount, converted by molar mass.

Format in all cases: functional
Test [1] deals with Staphylococcus aureus. Kind of test: Antibacterial activity against Staphylococcus aureus RN4220 overexpressing MsrA macrolide efflux protein after 18 hrs by MTT assay. As to conditions: RN4220, 18 h. In short, it runs like this:
(§1)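 MIC by broth microdilution in Mueller-Hinton broth with 20 mg/L Ca2+ and 10 mg/L Mg2+. Strains were grown overnight on nutrient agar at 37 °C. Agents were dissolved in DMSO, diluted in broth to a 512 mg/L stock, and serially diluted to a final 128−0.25 range with inoculum. Plates ran in duplicate for 18 h at 37 °C, then […] methanolic MTT for 30 min, scored by blue colour.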

Test [2] deals with Staphylococcus aureus. Kind of test: Antibacterial activity against Staphylococcus aureus XU212 overexpressing TetK tetracycline efflux pump after 18 hrs by MTT assay. As to conditions: XU212, 18 h. In short, it runs like this:
as §1

For test [3], the system named is Staphylococcus aureus. The test can be described thus: Antibacterial activity against epidemic methicillin-resistant Staphylococcus aureus EMRSA-16 after 18 hrs by MTT assay. The following applies: EMRSA-16, 18 h. In short, it runs like this:
as §1
A general note: Tetrazolium assays rely on reduction of a dye to a coloured formazan, in cell work by metabolically active cells.

Test [4] relates to Staphylococcus aureus. The test can be described thus: Antibacterial activity against Staphylococcus aureus ATCC 25923 after 18 hrs by MTT assay. As to conditions: ATCC 25923, 18 h. In short, it runs like this: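 Strain grown overnight at 37 °C on nutrient agar before assay. MIC by broth microdilution in Mueller-Hinton broth with 20 mg/L Ca2+ and 10 mg/L Mg2+. Agents in DMSO, diluted in MHB to a 512 mg/L stock, then serially diluted to a final 128−0.25 […]. Duplicates, 18 h at 37 °C, then 5 mg/L methanolic MTT for 30 min; colour read-out.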

In test [5] the test system is Staphylococcus aureus. Kind of test: Antibacterial activity against Staphylococcus aureus 1199B overexpressing NorA pump after 18 hrs by MTT assay. In short, it runs like this:
as §1

In test [6] the test system is Staphylococcus aureus. The test can be described thus: Antibacterial activity against epidemic methicillin-resistant Staphylococcus aureus EMRSA-15 after 18 hrs by MTT assay. The following applies: EMRSA-15, 18 h. In short, it runs like this: as §1

One may read the MIC as the lowest concentration found to suppress growth. The low end stands for inhibition by little substance, the high end for a need for much substance. For `COC(=O)/C=C\c1ccc(OC/C=C(\C)CCC=C(C)C)cc1`, the MIC against Staphylococcus aureus [1], in the test on Staphylococcus aureus [2], in the test with Staphylococcus aureus [3], against Staphylococcus aureus [4], against Staphylococcus aureus [5] and with Staphylococcus aureus [6] was above 128 µg/mL in each case.
Regarding `CCc1oc(=O)c(Cc2c(O)c(CC=C(C)C)c(O)c(C(C)=O)c2O)c(O)c1CC`, the MIC against Staphylococcus aureus [1] was determined as 2 µg/mL (≈ 4.8 µM); in the test with Staphylococcus aureus [2], 16 µg/mL (≈ 38.4 µM); against Staphylococcus aureus [3], 2 µg/mL (≈ 4.8 µM); with Staphylococcus aureus [4], 1 µg/mL (≈ 2.4 µM); with Staphylococcus aureus [5] it was 1 µg/mL (≈ 2.4 µM); in the test with Staphylococcus aureus [6], 2 µg/mL (≈ 4.8 µM).
With `CCc1oc(OC)c(Cc2c(O)c(CC=C(C)C)c(O)c(C(C)=O)c2O)c(=O)c1C` [METHYLARZANOL], the MIC in the test with Staphylococcus aureus [1], with Staphylococcus aureus [2], against Staphylococcus aureus [3], in the test on Staphylococcus aureus [4], in the test on Staphylococcus aureus [5] and against Staphylococcus aureus [6] was above 128 µg/mL each time.
In the case of `CCc1oc(=O)c(Cc2c(O)c(CC=C(C)C)c(O)c(C(C)=O)c2O)c(O)c1C` [ARZANOL], the MIC came to 2 µg/mL (≈ 4.97 µM) with Staphylococcus aureus [1]; 4 µg/mL (≈ 9.94 µM) in the test on Staphylococcus aureus [2]; 2 µg/mL (≈ 4.97 µM) in the test with Staphylococcus aureus [3]; 1 µg/mL (≈ 2.48 µM) against Staphylococcus aureus [4]; 1 µg/mL (≈ 2.48 µM) with Staphylococcus aureus [5]; 4 µg/mL (≈ 9.94 µM) against Staphylococcus aureus [6].
In the case of `C=C(COC(=O)CC)[C@H]1Cc2cc(C(C)=O)ccc2O1` [PROPANOYLBITALIN A], the MIC with Staphylococcus aureus [1], with Staphylococcus aureus [2], with Staphylococcus aureus [3], against Staphylococcus aureus [4], in the test on Staphylococcus aureus [5] and in the test on Staphylococcus aureus [6] was above 128 µg/mL throughout.
With `CCCc1oc(=O)c(C(C)c2c(O)c(CC=C(C)C)c(O)c(C(C)=O)c2O)c(O)c1C(C)C` (stereo unspecified), the MIC in the test on Staphylococcus aureus [1] amounted to 32 µg/mL (≈ 69.8 µM); with Staphylococcus aureus [2], 128 µg/mL (≈ 279 µM); in the test with Staphylococcus aureus [3] it was 128 µg/mL (≈ 279 µM); against Staphylococcus aureus [4] it was 128 µg/mL (≈ 279 µM); against Staphylococcus aureus [5], 32 µg/mL (≈ 69.8 µM); with Staphylococcus aureus [6], 32 µg/mL (≈ 69.8 µM).
With `CCc1oc(=O)c(Cc2c(O)c(C)c(CC)oc2=O)c(O)c1C` [HELIPYRONE], the MIC against Staphylococcus aureus [1] was 12 µg/mL (≈ 37.5 µM); in the test on Staphylococcus aureus [2], above 128 µg/mL; in the test on Staphylococcus aureus [3], 128 µg/mL (≈ 400 µM); against Staphylococcus aureus [4] it was 64 µg/mL (≈ 200 µM); in the test with Staphylococcus aureus [5], above 128 µg/mL; in the test on Staphylococcus aureus [6], above 128 µg/mL.
On to `CCC(C)C(=O)C(C)c1oc(=O)c(C)c(O)c1C` (stereo unspecified) [MICROPYRONE], for which the MIC was 128 µg/mL (≈ 507 µM) against Staphylococcus aureus [1]; above 128 µg/mL in the test with Staphylococcus aureus [2]; 128 µg/mL (≈ 507 µM) in the test on Staphylococcus aureus [3]; above 128 µg/mL with Staphylococcus aureus [4]; above 128 µg/mL against Staphylococcus aureus [5]; above 128 µg/mL against Staphylococcus aureus [6].
For `C=C(COC(C)=O)[C@H]1Cc2cc(C(C)=O)ccc2O1`, the MIC against Staphylococcus aureus [1], against Staphylococcus aureus [2], against Staphylococcus aureus [3], in the test on Staphylococcus aureus [4], against Staphylococcus aureus [5] and in the test with Staphylococcus aureus [6] was above 128 µg/mL each time.
With `C=C(COC(=O)CCCCCCC/C=C\CCCCCCCC)[C@H]1Cc2cc(C(C)=O)ccc2O1` [OLEOYLBITALIN A], the MIC against Staphylococcus aureus [1], in the test with Staphylococcus aureus [2], against Staphylococcus aureus [3], against Staphylococcus aureus [4], with Staphylococcus aureus [5] and against Staphylococcus aureus [6] was above 128 µg/mL in each case.
Take `CCc1c(C)oc(=O)c(C(C)c2c(O)c(CC=C(C)C)c(O)c(C(C)=O)c2O)c1O` (stereo unspecified): the MIC was 128 µg/mL (≈ 307 µM) in the test on Staphylococcus aureus [1]; above 128 µg/mL with Staphylococcus aureus [2]; 128 µg/mL (≈ 307 µM) with Staphylococcus aureus [3]; 64 µg/mL (≈ 154 µM) in the test on Staphylococcus aureus [4]; 128 µg/mL (≈ 307 µM) against Staphylococcus aureus [5]; 128 µg/mL (≈ 307 µM) in the test on Staphylococcus aureus [6].
Turning to `C=C(COC(=O)CCCCCCCC)[C@H]1Cc2cc(C(C)=O)ccc2O1` [NONANOYLBITALIN A], the minimum inhibitory concentration (MIC) in the test on Staphylococcus aureus [1], with Staphylococcus aureus [2], against Staphylococcus aureus [3], in the test with Staphylococcus aureus [4], in the test on Staphylococcus aureus [5] and against Staphylococcus aureus [6] was above 128 µg/mL each time.
`CCc1oc(=O)c(Cc2c(O)c(C(C)=O)c(O)c3c2OC(C)(C)CC3)c(O)c1C` [CYCLOARZANOL B]: the MIC against Staphylococcus aureus [1], in the test on Staphylococcus aureus [2], against Staphylococcus aureus [3], against Staphylococcus aureus [4], in the test with Staphylococcus aureus [5] and against Staphylococcus aureus [6] was above 128 µg/mL in each case.
For `C=C(COC(=O)CCC(C)C)[C@H]1Cc2cc(C(C)=O)ccc2O1`, the MIC in the test on Staphylococcus aureus [1], against Staphylococcus aureus [2], against Staphylococcus aureus [3], in the test on Staphylococcus aureus [4], in the test on Staphylococcus aureus [5] and in the test with Staphylococcus aureus [6] was above 128 µg/mL in each case.
Consider `CCCc1oc(=O)c(C(c2ccccc2)c2c(O)c(CC=C(C)C)c(O)c(C(C)=O)c2O)c(O)c1C(C)C` (stereo unspecified), for which the MIC against Staphylococcus aureus [1] was determined as 2 µg/mL (≈ 3.84 µM); in the test with Staphylococcus aureus [2], 4 µg/mL (≈ 7.68 µM); in the test with Staphylococcus aureus [3] it was 8 µg/mL (≈ 15.4 µM); with Staphylococcus aureus [4] it was 8 µg/mL (≈ 15.4 µM); in the test with Staphylococcus aureus [5], 16 µg/mL (≈ 30.7 µM); with Staphylococcus aureus [6], 6 µg/mL (≈ 11.5 µM).
For the compound `CCCCCC(=O)C(c1c(O)c(CC=C(C)C)c(O)c(C(C)=O)c1O)c1c(O)c(CC)c(C)oc1=O` (stereo unspecified), the MIC worked out at 8 µg/mL (≈ 16 µM) against Staphylococcus aureus [1]; 16 µg/mL (≈ 32 µM) in the test with Staphylococcus aureus [2]; 8 µg/mL (≈ 16 µM) in the test with Staphylococcus aureus [3]; 8 µg/mL (≈ 16 µM) with Staphylococcus aureus [4]; 16 µg/mL (≈ 32 µM) in the test on Staphylococcus aureus [5]; 16 µg/mL (≈ 32 µM) in the test with Staphylococcus aureus [6].
As for `C=C(COC(=O)C(C)CC)[C@H]1Cc2cc(C(C)=O)ccc2O1` (stereo partly specified), the MIC against Staphylococcus aureus [1], against Staphylococcus aureus [2], against Staphylococcus aureus [3], in the test with Staphylococcus aureus [4], against Staphylococcus aureus [5] and against Staphylococcus aureus [6] was above 128 µg/mL throughout.
For `C=C(COC(=O)C(C)C)[C@H]1Cc2cc(C(C)=O)ccc2O1`, the minimal inhibitory concentration (MIC) against Staphylococcus aureus [1], against Staphylococcus aureus [2], against Staphylococcus aureus [3], in the test on Staphylococcus aureus [4], against Staphylococcus aureus [5] and with Staphylococcus aureus [6] was above 128 µg/mL in each case.
For `CCc1oc(=O)c(Cc2c(O)c3c(c(C(C)=O)c2O)OC(C)(C)CC3)c(O)c1C` [CYCLOARZANOL A], the MIC with Staphylococcus aureus [1] was 32 µg/mL (≈ 79.5 µM); against Staphylococcus aureus [2], 128 µg/mL (≈ 318 µM); in the test on Staphylococcus aureus [3], above 128 µg/mL; with Staphylococcus aureus [4], 32 µg/mL (≈ 79.5 µM); with Staphylococcus aureus [5], 128 µg/mL (≈ 318 µM); in the test on Staphylococcus aureus [6] it was 128 µg/mL (≈ 318 µM).
As for `CCn1cc(C(=O)O)c(=O)c2cc(F)c(N3CCNCC3)cc21` [NORFLOXACIN], the MIC was determined as 0.5 µg/mL (≈ 1.57 µM) in the test on Staphylococcus aureus [1]; 8 µg/mL (≈ 25.1 µM) with Staphylococcus aureus [2]; 128 µg/mL (≈ 401 µM) in the test on Staphylococcus aureus [3]; 0.5 µg/mL (≈ 1.57 µM) with Staphylococcus aureus [4]; 32 µg/mL (≈ 100 µM) against Staphylococcus aureus [5]; 0.5 µg/mL (≈ 1.57 µM) against Staphylococcus aureus [6].
`COC(=O)/C=C/c1ccc(OC/C=C(\C)CCC=C(C)C)cc1`: the minimal inhibitory concentration (MIC) with Staphylococcus aureus [1], with Staphylococcus aureus [2], against Staphylococcus aureus [3], against Staphylococcus aureus [4], against Staphylococcus aureus [5] and with Staphylococcus aureus [6] was above 128 µg/mL in each case.

Source of the values: ChEMBL document CHEMBL2331436, “Antimicrobial phenolics and unusual glycerides from Helichrysum italicum subsp. microphyllum” (2013).
